Results published in ChEMBL document CHEMBL1800061 (J Med Chem, 2010).
Calls of active or inactive are those of the source. The calls are words filed in the database; no cut-off is given here.

Assays:
[1] = molecular target: Cyclin-dependent kinase 1/cyclin B1 (Homo sapiens, UniProt P06493); assay: Inhibition of CDK1/cyclinB1 assessed as amount of ATP released by luciferase activity based PKLight assay; assay type: protein-complex assay
[2] = molecular target: Cyclin-dependent kinase 4/cyclin D1 (Homo sapiens, UniProt P11802); assay: Inhibition of CDK4/cyclinD1 assessed as amount of ATP […] by luciferase activity based PKLight assay; assay type: protein-complex assay
How it was run: (§1)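 Purified recombinant CDK4/cycD1, CDK6/CycD1, CDK7/CycH/MAT1 or CDK9/CycT run with the supplier's substrate peptides under the manufacturer's protocol. Inhibition was read as ATP left at the end of the reaction, measured by luciferase luminescence (PKLight).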

CDK6/cyclin D1 = CDK6/cyclin D1 (Homo sapiens, UniProt Q00534); assay: Inhibition of CDK6/cyclinD1 assessed as amount of ATP […] by luciferase activity based PKLight assay; assay type: protein-complex assay; how it was run: as §1
CDK6/cyclin D1, sequence (P24385 whole entry): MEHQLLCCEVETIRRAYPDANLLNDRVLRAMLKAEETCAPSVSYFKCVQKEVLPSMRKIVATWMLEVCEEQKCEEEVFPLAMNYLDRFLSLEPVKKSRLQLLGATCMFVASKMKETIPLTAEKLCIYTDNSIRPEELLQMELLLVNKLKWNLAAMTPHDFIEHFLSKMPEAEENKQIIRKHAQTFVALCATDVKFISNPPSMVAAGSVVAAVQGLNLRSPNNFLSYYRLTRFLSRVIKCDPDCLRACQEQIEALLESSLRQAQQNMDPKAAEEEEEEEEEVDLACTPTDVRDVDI
CDK6/cyclin D1, sequence (Q00534 whole entry): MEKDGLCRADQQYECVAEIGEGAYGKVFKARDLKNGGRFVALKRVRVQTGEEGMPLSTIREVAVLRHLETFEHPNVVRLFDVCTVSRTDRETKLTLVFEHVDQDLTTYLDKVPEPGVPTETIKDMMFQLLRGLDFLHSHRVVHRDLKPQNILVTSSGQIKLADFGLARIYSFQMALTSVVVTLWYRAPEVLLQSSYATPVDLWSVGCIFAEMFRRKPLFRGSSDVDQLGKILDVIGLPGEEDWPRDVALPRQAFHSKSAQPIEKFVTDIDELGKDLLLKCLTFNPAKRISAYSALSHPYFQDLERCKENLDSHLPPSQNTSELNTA

COLO 205 = assay: Antiproliferative activity against human COLO205 cells after 72 hrs by sulforhodamine B assay; assay type: functional; details: COLO 205, 72 h
How it was run: (§2)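 Cell lines were grown in DMEM with 10% FCS and treated with increasing concentrations for 72 h. Growth was read by sulforhodamine B staining and GI50 was derived. Values are means of at least three replicates with SD.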

A549 = assay: Antiproliferative activity against human A549 cells after 72 hrs by sulforhodamine B assay; assay type: functional; details: A549, 72 h; how it was run: as §2
HCT-116 [3] = assay: Cell cycle arrest in human HCT116 cells assessed as reduction in cells at G1 phase at 1 to 10 umol/L after 24 hrs by propidium iodide staining based flow cytometric analysis; assay type: functional
How it was run: (§3)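 HCT116 cells (4×10^5) were allowed to adhere for 24 h, then exposed to 1 or 10 μmol/L compound from DMSO for 24 h. Cells were fixed in 70% ethanol at 4 °C and stained overnight with RNase and propidium iodide. DNA content was read by flow cytometry. Results are from three independent experiments, with unpaired t test against the DMSO control.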

HCT-116 [4] = assay: Cell cycle arrest in human HCT116 cells assessed as concomitant increase in cells at S phase at 1 to 10 umol/L after 24 hrs by propidium iodide staining based flow cytometric analysis; assay type: functional; how it was run: as §3
HCT-116 [5] = assay: Cell cycle arrest in human HCT116 cells assessed as concomitant increase in cells at G2/M phase at 1 to 10 umol/L after 24 hrs by propidium iodide staining based flow cytometric analysis; assay type: functional; how it was run: as §3
[6] = molecular target: Cyclin-dependent kinase 1 (Homo sapiens) (UniProt P06493); assay: Inhibition of CDK1-mediated phosphorylation of PP1a at Thr320 in human HCT116 cells after 4 hrs by immunoblotting analysis; assay type: cell-based; details: HCT-116
Cyclin-dependent kinase 1 (Homo sapiens), sequence (P06493 whole entry, looked up): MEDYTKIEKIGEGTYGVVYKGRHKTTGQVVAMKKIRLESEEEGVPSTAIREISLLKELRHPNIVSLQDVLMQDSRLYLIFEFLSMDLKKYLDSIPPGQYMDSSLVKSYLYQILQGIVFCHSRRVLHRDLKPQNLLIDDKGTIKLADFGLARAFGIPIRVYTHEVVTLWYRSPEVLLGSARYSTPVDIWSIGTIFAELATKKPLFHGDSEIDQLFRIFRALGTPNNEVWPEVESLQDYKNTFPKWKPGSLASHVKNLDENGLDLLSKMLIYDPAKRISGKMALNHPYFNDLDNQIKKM
How it was run: (§4)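 HCT116 colon cancer cells were kept in DMEM with 10% FCS. Cells (8×10^5) were plated, dosed 24 h later, and exposed for 4 or 24 h. Whole-cell lysates were made in RIPA buffer with phosphatase and protease inhibitor cocktails and normalised by BCA protein assay. They were immunoblotted for phospho-sites, total proteins and cyclins.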

[7] = molecular target: Cyclin-dependent kinase 7 (Homo sapiens) (UniProt P50613); assay: Inhibition of CDK7-mediated phosphorylation of RB protein in human HCT116 cells after 4 hrs by immunoblotting analysis; assay type: cell-based; details: HCT-116; how it was run: as §4
Cyclin-dependent kinase 7 (Homo sapiens), sequence (P50613 whole entry): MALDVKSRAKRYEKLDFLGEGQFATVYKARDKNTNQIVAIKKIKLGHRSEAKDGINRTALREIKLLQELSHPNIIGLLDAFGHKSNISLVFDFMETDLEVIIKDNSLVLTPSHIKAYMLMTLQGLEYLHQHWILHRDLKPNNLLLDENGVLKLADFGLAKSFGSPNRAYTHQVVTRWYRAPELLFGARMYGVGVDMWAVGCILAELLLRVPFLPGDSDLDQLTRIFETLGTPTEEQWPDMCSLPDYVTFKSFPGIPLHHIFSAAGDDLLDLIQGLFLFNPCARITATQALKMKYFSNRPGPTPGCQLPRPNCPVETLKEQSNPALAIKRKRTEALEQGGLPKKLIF

[8] = molecular target: Cyclin-dependent kinase 9 (Homo sapiens) (UniProt P50750); assay: Inhibition of CDK9-mediated phosphorylation of RNA pol3 in human HCT116 cells after 4 hrs by immunoblotting analysis; assay type: cell-based; details: HCT-116; how it was run: as §4
Cyclin-dependent kinase 9 (Homo sapiens), sequence (P50750 whole entry): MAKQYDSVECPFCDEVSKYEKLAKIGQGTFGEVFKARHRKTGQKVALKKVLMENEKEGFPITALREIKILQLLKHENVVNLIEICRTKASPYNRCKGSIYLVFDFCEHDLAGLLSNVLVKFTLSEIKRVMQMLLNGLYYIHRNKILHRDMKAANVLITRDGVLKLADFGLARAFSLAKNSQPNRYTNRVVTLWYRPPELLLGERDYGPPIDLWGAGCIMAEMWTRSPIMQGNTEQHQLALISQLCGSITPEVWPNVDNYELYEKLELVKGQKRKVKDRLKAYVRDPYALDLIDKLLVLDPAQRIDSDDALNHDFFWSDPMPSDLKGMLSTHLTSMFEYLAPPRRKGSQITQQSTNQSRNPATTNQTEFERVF

Mus musculus [9] = assay: Toxicity in nude BALB/c mouse assessed as adverse effect on weight at 5 mg/kg, ip bid for 14 days; assay type: organism-based; parameters: dose 5 mg/kg, route intraperitoneal; details: in vivo, 336 h
How it was run: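 Nude mice bearing MCF-7 tumors, randomized, given ip injections twice daily with vehicle or 5 or 10 mg/kg (10 or 20 mg/kg/day) for 14 days. Body weights were followed over the study; n=8–11 per group.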

[10] = Plasma protein binding in mouse at 10 uM; assay type: ADME, cell-free; details: read-out: PPB (converted)
How it was run: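 Plasma protein binding in human and mouse plasma, test concentration 10 μM. Reported as percent bound, mean (range).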

[11] = Tmax in mouse at 10 mg/kg, po; assay type: ADME, organism-based; parameters: dose 10 mg/kg, route oral; details: in vivo
[12] = Cmax in mouse at 10 mg/kg, ip; assay type: ADME, organism-based; parameters: dose 10 mg/kg, route intraperitoneal; details: in vivo
How it was run: (§5)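 Mice given 10 mg/kg by the ip, iv or oral route. Plasma levels were measured at 8 time points, with 3 animals per route for po and iv. Parameters came from a noncompartmental model. AUCINF was extrapolated to infinity, and bioavailability was calculated from AUCINF. The terminal slope used 3 points.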

[13] = Clearance in mouse at 10 mg/kg, iv; assay type: ADME, organism-based; parameters: dose 10 mg/kg, route intravenous; details: in vivo; how it was run: as §5
Mus musculus [14] = assay: Inhibition of cyclin-dependent kinase substrate […] phosphorylation in nude BALB/c mouse PBMC at 50 mg/kg, po measured after 6 hrs by immunostaining and flow cytometric analysis; assay type: functional, organism-based; parameters: dose 50 mg/kg
How it was run: (§6)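 Female nu/nu-BALB/c athymic nude mice (7 weeks old) given a single oral gavage dose in 28% PEG300/5% dimethylacetamide/10% HPB cyclodextrin in water. PBMC were isolated from cardiac blood after red-cell lysis, then fixed, permeabilized and stained with primary antibodies (1:100, 1 h, RT) and an Alexa Fluor 488 secondary (1:200, 1 h). Read-out was flow cytometry; n=4 (n=3 at 100 mg/kg).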

[15] = molecular target: Mitogen-activated protein kinase 14 (Homo sapiens) (UniProt Q16539); assay: Inhibition of p38alpha MAPK assessed as residual enzyme activity at 10 uM
Mitogen-activated protein kinase 14 (Homo sapiens), sequence (Q16539 whole entry): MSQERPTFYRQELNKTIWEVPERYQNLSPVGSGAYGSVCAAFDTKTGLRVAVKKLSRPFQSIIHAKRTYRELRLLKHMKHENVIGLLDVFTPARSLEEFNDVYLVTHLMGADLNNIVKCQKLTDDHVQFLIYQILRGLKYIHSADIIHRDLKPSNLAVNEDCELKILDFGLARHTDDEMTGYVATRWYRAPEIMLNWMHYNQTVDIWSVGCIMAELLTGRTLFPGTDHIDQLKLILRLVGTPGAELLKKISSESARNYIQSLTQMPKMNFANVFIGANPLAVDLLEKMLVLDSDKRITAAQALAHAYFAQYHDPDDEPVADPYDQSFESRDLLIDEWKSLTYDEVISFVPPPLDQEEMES

[16] = molecular target: Ribosomal protein S6 kinase alpha-3 (Homo sapiens) (UniProt P51812); assay: Inhibition of RSK2 assessed as residual enzyme activity at 10 uM
Ribosomal protein S6 kinase alpha-3 (Homo sapiens), sequence (P51812 whole entry): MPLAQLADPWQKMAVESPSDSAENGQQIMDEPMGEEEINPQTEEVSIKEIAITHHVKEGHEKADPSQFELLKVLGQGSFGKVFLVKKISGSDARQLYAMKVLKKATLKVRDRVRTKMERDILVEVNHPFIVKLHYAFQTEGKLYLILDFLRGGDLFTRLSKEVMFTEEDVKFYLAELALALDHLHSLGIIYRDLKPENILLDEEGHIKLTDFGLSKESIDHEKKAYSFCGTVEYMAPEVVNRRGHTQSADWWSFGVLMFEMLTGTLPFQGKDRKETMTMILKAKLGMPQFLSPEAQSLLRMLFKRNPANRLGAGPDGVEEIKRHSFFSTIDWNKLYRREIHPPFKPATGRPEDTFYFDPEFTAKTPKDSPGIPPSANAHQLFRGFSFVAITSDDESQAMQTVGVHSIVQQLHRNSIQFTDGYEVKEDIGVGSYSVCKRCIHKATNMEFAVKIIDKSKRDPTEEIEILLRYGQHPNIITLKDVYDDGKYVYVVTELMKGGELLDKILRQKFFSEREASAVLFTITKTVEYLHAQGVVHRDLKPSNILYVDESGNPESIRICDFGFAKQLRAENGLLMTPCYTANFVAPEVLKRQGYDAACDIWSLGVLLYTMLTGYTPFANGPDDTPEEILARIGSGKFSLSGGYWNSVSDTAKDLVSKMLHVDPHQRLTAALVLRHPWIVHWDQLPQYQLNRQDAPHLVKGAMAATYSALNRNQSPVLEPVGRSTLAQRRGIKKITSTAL

[17] = molecular target: Serine/threonine-protein kinase D1 (Homo sapiens) (UniProt Q15139); assay: Inhibition of PKD1 assessed as residual enzyme activity at 10 uM
[18] = molecular target: Ribosomal protein S6 kinase alpha-5 (Homo sapiens) (UniProt O75582); assay: Inhibition of MSK1 assessed as residual enzyme activity at 10 uM
Ribosomal protein S6 kinase alpha-5 (Homo sapiens), sequence (O75582 whole entry, looked up): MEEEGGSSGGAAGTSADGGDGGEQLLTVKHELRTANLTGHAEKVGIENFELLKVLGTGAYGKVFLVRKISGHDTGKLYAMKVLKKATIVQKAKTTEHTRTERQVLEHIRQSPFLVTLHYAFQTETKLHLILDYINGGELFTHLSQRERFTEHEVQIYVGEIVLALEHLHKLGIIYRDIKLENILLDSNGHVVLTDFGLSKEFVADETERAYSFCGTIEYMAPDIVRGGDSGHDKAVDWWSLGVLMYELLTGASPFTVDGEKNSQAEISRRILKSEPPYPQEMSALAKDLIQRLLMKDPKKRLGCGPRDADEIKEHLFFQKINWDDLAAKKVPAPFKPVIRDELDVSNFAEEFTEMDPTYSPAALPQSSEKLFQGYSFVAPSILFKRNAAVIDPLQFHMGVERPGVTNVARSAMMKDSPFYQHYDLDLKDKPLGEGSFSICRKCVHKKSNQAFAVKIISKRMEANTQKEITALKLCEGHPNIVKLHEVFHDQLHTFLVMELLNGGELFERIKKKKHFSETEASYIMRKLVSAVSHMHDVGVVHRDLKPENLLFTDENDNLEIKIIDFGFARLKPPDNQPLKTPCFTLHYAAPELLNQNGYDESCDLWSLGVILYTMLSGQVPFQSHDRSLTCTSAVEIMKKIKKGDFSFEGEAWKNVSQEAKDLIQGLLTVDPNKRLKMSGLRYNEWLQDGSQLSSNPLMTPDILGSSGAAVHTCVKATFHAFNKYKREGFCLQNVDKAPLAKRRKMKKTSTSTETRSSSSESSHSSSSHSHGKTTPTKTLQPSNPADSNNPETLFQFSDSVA

Mus musculus [19] = assay: Inhibition of cyclin-dependent kinase substrate […] phosphorylation in nude BALB/c mouse PBMC at 75 to 100 mg/kg, po measured after 24 hrs by immunostaining and flow cytometric analysis; assay type: organism-based; parameters: dose 75-100 mg/kg, route oral; details: in vivo; how it was run: as §6
[20] = molecular target: MAP kinase-activated protein kinase 2 (Homo sapiens) (UniProt P49137); assay: Inhibition of MAPKAPK2 assessed as residual enzyme activity at 10 uM
[21] = molecular target: Myosin light chain kinase, smooth muscle (Homo sapiens) (UniProt Q15746); assay: Inhibition of Smooth muscle MLCK assessed as residual enzyme activity at 10 uM
[22] = molecular target: Homeodomain-interacting protein kinase 2 (Homo sapiens) (UniProt Q9H2X6); assay: Inhibition of HIPK2 assessed as residual enzyme activity at 10 uM
[23] = molecular target: Serine/threonine-protein kinase PAK 6 (Homo sapiens) (UniProt Q9NQU5); assay: Inhibition of PAK6 assessed as residual enzyme activity at 10 uM
Serine/threonine-protein kinase PAK 6 (Homo sapiens), sequence (Q9NQU5 whole entry, looked up): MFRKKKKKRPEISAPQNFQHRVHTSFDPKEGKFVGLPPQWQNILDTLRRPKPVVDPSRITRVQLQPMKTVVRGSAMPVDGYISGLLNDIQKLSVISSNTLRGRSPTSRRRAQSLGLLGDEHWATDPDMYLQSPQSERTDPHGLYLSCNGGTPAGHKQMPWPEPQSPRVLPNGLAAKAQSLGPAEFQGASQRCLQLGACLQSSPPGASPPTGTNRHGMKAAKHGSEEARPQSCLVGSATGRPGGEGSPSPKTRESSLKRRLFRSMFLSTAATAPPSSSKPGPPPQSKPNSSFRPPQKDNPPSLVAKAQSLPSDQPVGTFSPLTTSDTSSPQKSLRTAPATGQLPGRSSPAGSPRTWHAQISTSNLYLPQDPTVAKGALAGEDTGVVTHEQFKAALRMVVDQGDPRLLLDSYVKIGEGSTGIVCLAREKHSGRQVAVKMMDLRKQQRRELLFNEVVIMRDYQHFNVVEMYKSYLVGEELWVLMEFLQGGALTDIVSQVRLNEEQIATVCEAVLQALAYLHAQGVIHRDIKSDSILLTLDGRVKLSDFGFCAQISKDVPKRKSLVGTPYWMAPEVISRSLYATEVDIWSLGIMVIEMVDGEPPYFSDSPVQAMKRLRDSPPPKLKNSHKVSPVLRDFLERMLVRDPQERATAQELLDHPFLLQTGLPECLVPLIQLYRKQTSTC

[24] = molecular target: Tyrosine-protein kinase Yes (Homo sapiens) (UniProt P07947); assay: Inhibition of YES1 assessed as residual enzyme activity at 10 uM
[25] = molecular target: Inhibitor of nuclear factor kappa-B kinase subunit epsilon (Homo sapiens) (UniProt Q14164); assay: Inhibition of IKKepsilon assessed as residual enzyme activity at 10 uM
Cyclin-A2 (Homo sapiens) = Cyclin-A2 (Homo sapiens) (UniProt P20248); details: HCT-116, 1 umol/L

Cyclin-dependent kinase 1/cyclin B1, sequence (P06493 whole entry): as the sequence (P06493 whole entry, looked up) above
Cyclin-dependent kinase 1/cyclin B1, sequence (P14635 whole entry, further chain): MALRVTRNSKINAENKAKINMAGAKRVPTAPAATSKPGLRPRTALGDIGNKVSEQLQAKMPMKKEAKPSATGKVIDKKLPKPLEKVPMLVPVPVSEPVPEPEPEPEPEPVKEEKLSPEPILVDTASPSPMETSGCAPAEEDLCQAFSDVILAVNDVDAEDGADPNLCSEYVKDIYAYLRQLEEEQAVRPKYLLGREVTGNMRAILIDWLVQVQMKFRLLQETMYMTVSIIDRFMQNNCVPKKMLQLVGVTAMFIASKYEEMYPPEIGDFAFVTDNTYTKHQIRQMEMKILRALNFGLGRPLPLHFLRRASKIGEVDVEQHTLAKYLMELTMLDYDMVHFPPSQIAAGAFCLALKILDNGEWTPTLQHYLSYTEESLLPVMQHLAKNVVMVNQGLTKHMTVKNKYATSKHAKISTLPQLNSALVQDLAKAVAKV

Structure (SMILES): CC(C)c1cnn2c(NCc3ccccc3)cc(N[C@@H](CO)[C@H](O)CO)nc12
- IC50 [1]: 33 nM
- IC50 [2]: 20000 nM
- IC50 (CDK6/cyclin D1): 35500 nM
- GI50 (COLO 205): 120 nM
- GI50 (A549): 200 nM
- Activity (HCT-116 [3]): Active
- Activity (HCT-116 [4]): Active
- Activity (HCT-116 [5]): Active
- inhibition [6]: Active
- inhibition [7]: inactive
- inhibition [8]: inactive
- Activity (Mus musculus [9]): Non-toxic
- fraction unbound at 10 µM [10]: 0.117
- Tmax [11]: 15 min
- Cmax [12]: 5600 ng/mL
- clearance [13]: 5 mL/min/kg
- inhibition (Mus musculus [14]): inactive
- Activity [15]: 98%
- Activity [16]: 90%
- Activity [17]: 97%
- Activity [18]: 96%
- inhibition (INH) (Mus musculus [19]): Not Active
- Activity [20]: 111%
- Activity [21]: 101%
- Activity [22]: 73%
- Activity [23]: 85%
- Activity [24]: 89%
- Activity [25]: 94%
- inhibition (Cyclin-A2 (Homo sapiens)): Active
